Data set [1] in a line: In vivo inverse agonist activity at RORgamma in MOG(35-55) peptide/PTX-induced mechanistic C57BL/6 mouse model assessed as anti-CD3 induced IL-2 level in serum at 30 mg/kg, po dosed for 5 days during MOG/PTX priming and followed by 45 mins prior to anti-CD3 challenge and measured after 2 hrs relative to control. Type of data set: functional. The conditions noted are these: time 5 day. The essentials: (§1)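 Mice immunized with mouse MOG35-55 peptide plus pertussis toxin. After 5 days, compound given orally as a suspension in methylcellulose 400cp + 1% poloxamer, 45 min before an anti-CD3 challenge. Circulating cytokines measured 2 h later. Comparison vs vehicle by Dunnett post test.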

Data set [2] is described as follows: In vivo inverse agonist activity at RORgamma in MOG(35-55) peptide/PTX-induced mechanistic C57BL/6 mouse model assessed as anti-CD3 induced IL-17A level in serum at 30 mg/kg, po dosed for 5 days during MOG/PTX priming and followed by 45 mins prior to anti-CD3 challenge and measured after 2 hrs relative to control. Particulars: time 5 day. It counts as functional. The essentials: as §1

Data set [3] has as its system Mus musculus. Put plainly: In vivo inverse agonist activity at RORgamma in po dosed MOG(35-55) peptide/PTX-induced mechanistic C57BL/6 mouse model assessed as anti-CD3 induced IL-17A level in serum dosed for 5 days during MOG/PTX priming and followed by 45 mins prior to anti-CD3 challenge and measured after 2 hrs relative to control. It counts as functional, organism-based. The conditions noted are these: dose mg/kg 10-100, time 5.0 day. Summed up:
as §1

Data set [4] in a line: In vivo inverse agonist activity at RORgamma in MOG(35-55) peptide/PTX-induced mechanistic C57BL/6 mouse model assessed as anti-CD3 induced IL-10 level in serum at 10 mg/kg, po dosed for 5 days during MOG/PTX priming and followed by 45 mins prior to anti-CD3 challenge and measured after 2 hrs (reference value: -11%). Type of data set: functional. Particulars: time 5 day. Summed up: as §1

Data set [5] is described as follows: Stability in mouse microsomes assessed as unbound intrinsic clearance. It counts as ADME, Microsome. The essentials: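 Unbound intrinsic clearance measured in human and mouse liver microsomes, expressed in L/h/kg. Values are geometric means of at least two separate runs.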
Data set [6] is described as follows: In vivo inverse agonist activity at RORgamma in MOG(35-55) peptide/PTX-induced mechanistic C57BL/6 mouse model assessed as anti-CD3 induced IL-22 level in serum at 30 mg/kg, po dosed for 5 days during MOG/PTX priming and followed by 45 mins prior to anti-CD3 challenge and measured after 2 hrs relative to control. Particulars: time 5 day. Type of data set: functional. Summed up:
as §1

A short description of data set [7]: In vivo inverse agonist activity at RORgamma in MOG(35-55) peptide/PTX-induced mechanistic C57BL/6 mouse model assessed as anti-CD3 induced IL-2 level in serum at 10 mg/kg, po dosed for 5 days during MOG/PTX priming and followed by 45 mins prior to anti-CD3 challenge and measured after 2 hrs relative to control. The conditions noted are these: time 5 day. Type of data set: functional. Summed up:
as §1

Data set [8] in a line: In vivo inverse agonist activity at RORgamma in MOG(35-55) peptide/PTX-induced mechanistic C57BL/6 mouse model assessed as anti-CD3 induced IL-6 level in serum at 10 mg/kg, po dosed for 5 days during MOG/PTX priming and followed by 45 mins prior to anti-CD3 challenge and measured after 2 hrs relative to control. It counts as functional. The conditions noted are these: time 5 day. Summed up: as §1

A short description of data set [9]: In vivo inverse agonist activity at RORgamma in MOG(35-55) peptide/PTX-induced mechanistic C57BL/6 mouse model assessed as anti-CD3 induced IL-6 level in serum at 100 mg/kg, po dosed for 5 days during MOG/PTX priming and followed by 45 mins prior to anti-CD3 challenge and measured after 2 hrs relative to control. Particulars: time 5 day. It counts as functional. The essentials:
as §1

Data set [10] addresses CYP3A4 (Homo sapiens, UniProt P08684). The data set can be described thus: Inhibition of CYP3A4 (unknown origin) at 1 uM relative to control. It counts as ADME.
Data set [11] in a line: Cmax in mouse at 100 mg/kg, po. Type of data set: ADME, organism-based. Further details: route oral, dose 100 mg/kg. The conditions noted are these: in vivo. Summed up: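 Oral ascending-dose PK in mice at 100 mg/kg (ratios against 10 mg/kg), given as a suspension in 1% methylcellulose 400cp + 0.1% Poloxamer. Cmax, AUClast and t1/2 come from plasma profiles.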
Data set [12] is described as follows: Unbound plasma clearance in mouse at 10 mg/kg, po or 1 mg/kg, iv. It counts as ADME, organism-based. Particulars: in vivo. Summed up: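 Mouse PK using two routes: iv at 1 mg/kg and po at 10 mg/kg. The po dose was a suspension in 1% methylcellulose 400cp + 0.1% Poloxamer 188. Unbound plasma clearance derived from the plasma profiles.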
The nature of data set [13]: In vivo inverse agonist activity at RORgamma in MOG(35-55) peptide/PTX-induced mechanistic C57BL/6 mouse model assessed as anti-CD3 induced TNFalpha level in serum at 100 mg/kg, po dosed for 5 days during MOG/PTX priming and followed by 45 mins prior to anti-CD3 challenge and measured after 2 hrs relative to control. Type of data set: functional. Particulars: time 5 day. The essentials:
as §1

Data set [14] can be described thus: Cmax in mouse at 30 mg/kg, po. It counts as ADME, organism-based. Also noted: route oral, dose 30 mg/kg. The conditions noted are these: in vivo. Summed up: (§2)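 Mice dosed orally at 10, 30 or 100 mg/kg as a suspension in 1% methylcellulose 400cp + 0.1% Poloxamer (188). Tmax, Cmax, AUClast and oral t1/2 were taken from plasma concentration–time profiles. Ratios are the value at each dose over the value at 10 mg/kg.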

Data set [15] in a line: Half life in mouse at 10 mg/kg, po. It counts as ADME, organism-based. The conditions noted are these: in vivo. Summed up: as §2
Data set [16] can be described thus: AUClast in mouse at 10 mg/kg, po. Further details: route oral, time 0 - last, dose 10 mg/kg. It counts as ADME, organism-based. The conditions noted are these: in vivo. The essentials:
as §2

A short description of data set [17]: In vivo inverse agonist activity at RORgamma in MOG(35-55) peptide/PTX-induced mechanistic C57BL/6 mouse model assessed as anti-CD3 induced TNFalpha level in serum at 30 mg/kg, po dosed for 5 days during MOG/PTX priming and followed by 45 mins prior to anti-CD3 challenge and measured after 2 hrs relative to control. Type of data set: functional. Particulars: time 5 day. The essentials: as §1

Data set [18] is described as follows: In vivo inverse agonist activity at RORgamma in MOG(35-55) peptide/PTX-induced mechanistic C57BL/6 mouse model assessed as anti-CD3 induced IL-2 level in serum at 100 mg/kg, po dosed for 5 days during MOG/PTX priming and followed by 45 mins prior to anti-CD3 challenge and measured after 2 hrs relative to control. Particulars: time 5 day. It counts as functional. The essentials:
as §1

Data set [19] deals with Mus musculus. Put plainly: Immunosuppressive activity in PLP (139 to 151 residues)-induced experimental autoimmune encephalomyelitis mouse model assessed as reduction in disease onset at 60 mg/kg, po administered bid starting from immunization relative to control. Type of data set: functional. The essentials:
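EAE induced in mice by immunization with proteolipid protein peptide PLP139-151; ascending paralysis develops 10–12 days post-immunization. Compound dosed orally b.i.d. starting from immunization. Disease onset/incidence scored relative to control.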

The nature of data set [20]: In vivo inverse agonist activity at RORgamma in MOG(35-55) peptide/PTX-induced mechanistic C57BL/6 mouse model assessed as anti-CD3 induced IFNgamma level in serum at 10 mg/kg, po dosed for 5 days during MOG/PTX priming and followed by 45 mins prior to anti-CD3 challenge and measured after 2 hrs relative to control. Type of data set: functional. Particulars: time 5 day. Summed up: as §1

Data set [21] is described as follows: Half life in mouse at 30 mg/kg, po. It counts as ADME, organism-based. Particulars: in vivo. Summed up: as §2
Data set [22] can be described thus: In vivo inverse agonist activity at RORgamma in MOG(35-55) peptide/PTX-induced mechanistic C57BL/6 mouse model assessed as anti-CD3 induced IL-17A level in serum at 100 mg/kg, po dosed for 5 days during MOG/PTX priming and followed by 45 mins prior to anti-CD3 challenge and measured after 2 hrs relative to control. It counts as functional. Particulars: time 5 day. Summed up:
as §1

Results on one compound are retold here after ChEMBL document CHEMBL4665652, “Discovery of novel quinoline sulphonamide derivatives as potent, selective and orally active RORγ inverse agonists” (Bioorg Med Chem Lett, 2019).

As usually defined, the inhibition is the drop in the measured response relative to a control, in per cent. The term Cmax denotes the peak of the concentration-time curve. By half-life is commonly meant how long it takes for the measured level to halve. Low readings indicate fast loss, high ones slow loss. The term AUC(0-t) denotes the area under the concentration-time curve up to a stated or last time point. As usually defined, the inhibition in vivo is how much of the control response was suppressed.

Chain of CYP3A4 (P08684 whole entry): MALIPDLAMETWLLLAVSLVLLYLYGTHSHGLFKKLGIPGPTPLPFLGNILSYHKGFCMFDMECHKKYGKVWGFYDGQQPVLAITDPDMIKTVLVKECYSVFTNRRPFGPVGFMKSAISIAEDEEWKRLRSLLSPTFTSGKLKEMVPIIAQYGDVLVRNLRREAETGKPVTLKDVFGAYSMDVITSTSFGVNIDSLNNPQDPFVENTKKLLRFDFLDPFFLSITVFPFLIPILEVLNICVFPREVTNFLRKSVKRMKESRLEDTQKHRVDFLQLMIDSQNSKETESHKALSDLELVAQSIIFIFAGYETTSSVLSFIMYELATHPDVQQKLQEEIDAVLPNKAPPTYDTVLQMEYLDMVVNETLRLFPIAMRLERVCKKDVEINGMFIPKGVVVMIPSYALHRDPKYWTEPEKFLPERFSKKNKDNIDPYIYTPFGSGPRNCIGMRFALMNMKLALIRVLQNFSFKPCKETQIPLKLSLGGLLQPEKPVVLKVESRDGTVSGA

For `CNC(=O)[C@@H]1CCCN1S(=O)(=O)c1ccc(Cl)c(COc2cccc3c(-c4cncn4C)cc(C(C)C)nc23)c1Cl`, the Activity in [1] was -30%; in data set [2] it was -52%; in data set [3], “Dose-dependent effect”; in data set [4] it was -3%; in [6], -46%; in data set [7], -39%. Moreover, the Activity in data set [8] was -29%; in data set [9], -21%; in data set [13], -32%; in [17] it was -27%; in data set [18] it was -46%; in data set [20] it was -39%. Moreover, the Activity in data set [22] was -62%. Further, the CL free was 100 mL/min/kg in data set [5] and 1620 mL/min/kg in data set [12]. In [10], this compound registered an inhibition at 1 µM of 99%. Besides, the Cmax came out at 27500 ng/mL in data set [11] and 11800 ng/mL in data set [14]. The half-life in data set [15] is below 1 h; in [21], 1 h. This compound came in with an AUC(0-t) in [16] of 3900 ng·h/mL. Moreover, the inhibition in vivo at 60 mg/kg in data set [19] was determined as 81%.
